This note sets out measurements from ChEMBL document CHEMBL3102848, “Carbamazepine derivatives with P2X4 receptor-blocking activity” (Bioorg Med Chem, 2014).

What all share (type): cell-based
In test [1] the target is T1, P2X purinoceptor 4 (Homo sapiens) (UniProt Q99571).
T1 sequence (whole entry): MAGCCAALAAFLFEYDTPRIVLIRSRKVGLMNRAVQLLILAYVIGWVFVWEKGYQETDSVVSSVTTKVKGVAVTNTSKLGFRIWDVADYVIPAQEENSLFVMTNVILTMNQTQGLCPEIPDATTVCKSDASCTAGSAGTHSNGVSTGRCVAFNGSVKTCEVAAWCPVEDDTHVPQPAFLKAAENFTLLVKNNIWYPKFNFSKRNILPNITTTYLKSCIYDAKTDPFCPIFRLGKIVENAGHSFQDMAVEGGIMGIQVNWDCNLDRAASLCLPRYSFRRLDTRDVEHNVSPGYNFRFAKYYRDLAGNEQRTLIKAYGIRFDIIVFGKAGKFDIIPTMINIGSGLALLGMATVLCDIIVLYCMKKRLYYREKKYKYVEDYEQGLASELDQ
Kind of test: Antagonist activity at human P2X4 receptor expressed in human 1321N1 cells assessed as inhibition of ATP-induced cytosolic calcium influx at 100 uM preincubated for 30 mins followed by ATP addition by Fluo-4 AM dye-based fluorescence assay. Put shortly: (§1)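 Human P2X4 stably transfected into 1321N1 astrocytoma cells. Inhibition of ATP-induced calcium influx measured as in earlier work. Compounds were first screened at a single high concentration, chosen according to their solubility.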

The next test has as its target T2, P2X purinoceptor 4 (Homo sapiens, UniProt Q99571).
T2 sequence (Q99571 whole entry): T1 sequence (whole entry)
As to the kind of experiment: Antagonist activity at human P2X4 receptor expressed in human 1321N1 cells assessed as inhibition of ATP-induced cytosolic calcium influx preincubated for 30 mins followed by ATP addition by Fluo-4 AM dye-based fluorescence assay. In outline:
as §1

In test [2] the target is T1, P2X purinoceptor 4 (Homo sapiens). As to the kind of experiment: Antagonist activity at human P2X4 receptor expressed in human 1321N1 cells assessed as inhibition of ATP-induced cytosolic calcium influx at 300 uM preincubated for 30 mins followed by ATP addition by Fluo-4 AM dye-based fluorescence assay. Put shortly:
as §1

Test [3] shares this target. Kind of test: Antagonist activity at human P2X4 receptor expressed in human 1321N1 cells assessed as inhibition of ATP-induced cytosolic calcium influx at 10 uM preincubated for 30 mins followed by ATP addition by Fluo-4 AM dye-based fluorescence assay. Put shortly:
as §1

Test [4] has the same target. As to the kind of experiment: Antagonist activity at human P2X4 receptor expressed in human 1321N1 cells assessed as inhibition of ATP-induced cytosolic calcium influx at 20 uM preincubated for 30 mins followed by ATP addition by Fluo-4 AM dye-based fluorescence assay. In outline: as §1

Each structure is given as a SMILES string. pIC50: −log10 of the molar value.

Consider `CC(C)N(C(=O)c1cccc2c1Nc1ccccc1C=C2)C(C)C`, for which the inhibition in test [1] stood at 74%. The pIC50 at P2X purinoceptor 4 is 4.51.
On the same counts, the results for `CNC1=Cc2ccccc2N(C(N)=O)c2ccccc21` are 80% and 4.43.
On to `CCN(CC)C(=O)N1c2ccccc2C=Cc2ccncc21`, for which the inhibition in test [1] is 52%. Moreover, on P2X purinoceptor 4, the negative-log IC50 (pIC50) was 4.00.
As to `CN(C)CCN(C)C(=O)N1c2ccccc2C=Cc2ccccc21`, in test [1], the inhibition came to 42%. The pIC50 on P2X purinoceptor 4 is ≤ 4.00.
For `CCOC1Cc2ccccc2N(C(N)=O)c2ccccc21` (racemic), in that order: 17% and < 4.00.
On to `NC(=O)N1c2ccccc2C=Cc2ccc(O)cc21`, for which, at P2X purinoceptor 4, the pIC50 is 4.14. Besides, the inhibition in test [2] was 99%.
As to `Cc1ccc2c(c1)N(C(N)=O)c1ccccc1C=C2`, the inhibition in test [1] was 21%. The pIC50 at P2X purinoceptor 4 was < 4.00.
On the same counts, the results for `O=C(NCc1ccccc1)N1c2ccccc2C=Cc2ccccc21` are 75% and 4.10.
For `CN1CCC(NC(=O)N2c3ccccc3C=Cc3ccccc32)CC1`, in that order: 56% and ≤ 4.00.
On the same counts, the results for `CC(C)(C)NC(=O)N1c2ccccc2C=Cc2ccccc21` are 92% and 4.86.
On to `C1=Cc2ccccc2N(Cc2ccccc2)c2ccccc21`, for which, in test [1], the inhibition is 34%. Moreover, the pIC50 at P2X purinoceptor 4 was < 4.00.
Take `CC(=O)N1c2ccccc2C=Cc2ccccc21`: in test [1], the inhibition was found to be 39%. For the same molecule, at P2X purinoceptor 4, the pIC50 is < 4.00.
For `O=C(N1CCOCC1)N1c2ccccc2C=Cc2ccccc21`, in that order: 50% and ≤ 4.00.
Take `NC(=O)N1c2ccccc2C=Cc2ccccc21` [CARBAMAZEPINE]: in test [1], the inhibition amounted to 35%. The pIC50 at P2X purinoceptor 4 is < 4.00.
On to `O=C(OCc1ccccc1)N1c2ccccc2C=Cc2ccccc21`, for which, at P2X purinoceptor 4, the pIC50 is 5.22. Moreover, in test [3], the inhibition was determined as 73%.
Regarding `O=C(Nc1ccccc1)N1c2ccccc2C=Cc2ccccc21`, in test [1], the inhibition was 49%. Further, the pIC50 on P2X purinoceptor 4 was 4.00.
For `CCN(CC)C(=O)N1c2ccccc2C=Cc2cccc(C(=O)N(C(C)C)C(C)C)c21`, the pIC50 at P2X purinoceptor 4 is 4.28.
Consider `O=C(NC1CCC(O)CC1)N1c2ccccc2C=Cc2ccccc21` (stereo not given), for which, at P2X purinoceptor 4, the pIC50 was < 4.70. For the same molecule, the inhibition in test [4] amounted to 0%.
Regarding `CN(C)CCCNC(=O)N1c2ccccc2C=Cc2ccccc21`, the inhibition in test [1] was 54%. In addition, the pIC50 at P2X purinoceptor 4 was 4.00.
On the same counts, the results for `CN(C)C(=O)N1c2ccccc2C=Cc2ccccc21` are 49% and ≤ 4.00.
As to `NC(=O)N1c2ccccc2C2OC2c2ccccc21` (stereo not given) [CARBAMAZEPINE EPOXIDE], on P2X purinoceptor 4, the pIC50 is < 5.00. In addition, the inhibition in test [3] is 1%.
With `O=C(N(CCO)CCO)N1c2ccccc2C=Cc2ccccc21`, the inhibition in test [1] is 2%. The negative-log IC50 (pIC50) at P2X purinoceptor 4 is < 4.00.
On the same counts, the results for `NC(=O)N1c2ccccc2CC(O)c2ccccc21` (racemic) [LICARBAZEPINE] are 28% and < 4.00.
For `NC(=O)N1c2ccccc2C=Cc2c1ccc1ccccc21`, in that order: 91% and 4.29.
For `NC1CCC(NC(=O)N2c3ccccc3C=Cc3ccccc32)CC1` (stereo not given), the negative-log IC50 (pIC50) on P2X purinoceptor 4 was < 5.00. The inhibition in test [3] amounted to 11%.
For `NC(=O)N1c2ccccc2CC(=O)c2ccccc21` [OXCARBAZEPINE], in that order: < 5.00 and 10%.
In the case of `O=C(N1CCC(O)CC1)N1c2ccccc2C=Cc2ccccc21`, on P2X purinoceptor 4, the negative-log IC50 (pIC50) is < 4.00.
On to `NC(=O)N1c2ccccc2C=Cc2ccc(F)cc21`, for which the inhibition in test [1] is -2%. Further, at P2X purinoceptor 4, the pIC50 was < 4.00.
As to `CC(=O)O[C@H]1Cc2ccccc2N(C(N)=O)c2ccccc21` [ESLICARBAZEPINE ACETATE], the pIC50 on P2X purinoceptor 4 was < 4.70. The inhibition in test [4] amounted to 25%.
On to `NC(=O)N1c2ccccc2C=Cc2cc(O)ccc21`, for which the pIC50 at P2X purinoceptor 4 was 3.84. The inhibition in test [2] was 82%.
Turning to `COC1=Cc2ccccc2N(C(N)=O)c2ccccc21`, in test [1], the inhibition is 34%. Besides, at P2X purinoceptor 4, the pIC50 is < 4.00.
For `COc1ccc2c(c1)N(C(N)=O)c1ccccc1C=C2`, in that order: 30% and < 4.00.
For `COC(=O)N1c2ccccc2C=Cc2ccccc21`, in that order: 51% and 4.00.
On the same counts, the results for `CC(C)COC(=O)N1c2ccccc2C=Cc2ccccc21` are 58% and 4.00.
Turning to `COc1ccc(CCNC(=O)N2c3ccccc3C=Cc3ccccc32)cc1`, in test [1], the inhibition turned out to be 83%. In addition, on P2X purinoceptor 4, the pIC50 is 4.56.
On to `NC(=O)N1c2ccccc2C=C(N)c2ccccc21`, for which the pIC50 on P2X purinoceptor 4 is < 5.00. The inhibition in test [3] was found to be 12%.
For the molecule `NC(=O)N1c2ccccc2C=Cc2ccc(C(F)(F)F)cc21`, in test [1], the inhibition is 72%. The pIC50 at P2X purinoceptor 4 was 4.26.
Regarding `NC(=O)N1c2ccccc2CCc2ccccc21`, the inhibition in test [1] is 35%. The pIC50 at P2X purinoceptor 4 was < 4.00.
On the same counts, the results for `CC(C)NC(=O)N1c2ccccc2C=Cc2ccccc21` are 47% and 4.72.
On the same counts, the results for `O=C(c1ccccc1)N1c2ccccc2C=Cc2ccccc21` are 75% and 4.63.
For `CCCCNC(=O)N1c2ccccc2C=Cc2ccccc21`, in that order: 49% and ≤ 4.00.
`O=C(NCCc1ccccc1)N1c2ccccc2C=Cc2ccccc21`: the inhibition in test [1] is 107%. The pIC50 on P2X purinoceptor 4 was 4.44.
On the same counts, the results for `O=C(Nc1ccncc1)N1c2ccccc2C=Cc2ccccc21` are 30% and < 4.00.
On the same counts, the results for `NC(=O)N1c2ccccc2C=Cc2cc(F)ccc21` are 11% and < 4.00.
On the same counts, the results for `CN(C)c1ccc2c(c1)N(C(N)=O)c1ccccc1C=C2` are 39% and 4.82.
`CNC(=O)N1c2ccccc2C=Cc2ccccc21`: in test [1], the inhibition amounted to 47%. Moreover, the pIC50 at P2X purinoceptor 4 was ≤ 4.00.
